Data reported in ChEMBL document CHEMBL2034962, “Immunosuppressive decalin derivatives from red yeast rice” (J Nat Prod, 2012).
Calls of active or inactive are those of the source. The rule behind the calls is not given here.

Experiments:
T-cell [1] = assay: Immunosuppressive activity in human T lymphocytes assessed as inhibition of PMA-ionomycin-induced cell proliferation after 72 hrs by BrdU-based ELISA analysis; format: functional
In short: (§1)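 Nonadherent buffy-coat T lymphocytes (Ficoll, adherence-depleted) at 10^5 cells/well in RPMI 1640 + 10% FBS, in triplicate. Costimulated with PMA–ionomycin ± compound (10–100 μM) for 72 h. BrdU added at 10 μM final, 14 h before the end. Incorporation read by ELISA. Lovastatin and simvastatin served as positive controls. Means ± SEM, one-way ANOVA.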

T-cell [2] = assay: Immunosuppressive activity in human T lymphocytes assessed as inhibition of PMA-ionomycin-induced cell proliferation at 10 to 100 uM after 72 hrs by BrdU-based ELISA analysis; format: functional; in short: as §1
[3] = Cytotoxicity against human T lymphocytes at 10 to 100 uM after 72 hrs by MTT assay; details: t-cell
In short: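 T cells from buffy-coat blood via Ficoll separation, with macrophages removed by adherence. Cultured at 1 × 10^5 cells/well in RPMI 1640 + 10% FBS, n = 3, with 10–100 μM compound for 72 h. MTT (5 mg/mL) added for 4 h, then dissolved in 10% SDS/50% DMF, pH 7.2. A570 read; viability = Atreated/Acontrol × 100.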

SMILES	inhibition (T-cell [1])	Activity (T-cell [2])	Activity [3]	inhibition (T-cell [2])
C[C@@H]1CC[C@@H]2[C@@H](CCC(=O)O)[C@@H](C)C=C[C@H]2C1 [HEPTAKETIDE]	Dose-dependent effect	Active	Non-toxic	–
C[C@H]1C=C2C=C[C@H](C)[C@H](/C=C/C(=O)O)[C@H]2CC1 [MONASCUSIC ACID D]	Dose-dependent effect	Active	Non-toxic	–
C[C@@H]1CC[C@@H]2[C@@H](/C=C/C(=O)O)[C@@H](C)C=C[C@H]2C1 [MONASCUSIC ACID B]	Dose-dependent effect	Active	Non-toxic	–
C[C@H]1C=C2C=C[C@H](C)[C@H](CCC(=O)O)[C@H]2CC1 [MONASCUSIC ACID A]	Dose-dependent effect	Active	Non-toxic	–
C[C@H]1C=C2C=C[C@H](C)[C@]3(CCC(=O)O3)[C@H]2CC1 (relative stereo)	–	–	Non-toxic	Active
C[C@@H]1CC[C@@H]2/C(=C/CC(=O)O)[C@@H](C)C=C[C@H]2C1 [MONASCUSIC ACID C]	Dose-dependent effect	Active	Non-toxic	–
C[C@H]1C=C2C=C[C@H](C)/C(=C\CC(=O)O)[C@H]2CC1 [MONASCUSIC ACID E]	–	–	Non-toxic	Active
